Among the data in ChEMBL document CHEMBL1128190, “Inhibition of E-selectin-, ICAM-1-, and VCAM-1-mediated cell adhesion by benzo[b]thiophene-, benzofuran-, indole-, and naphthalene-2-carboxamides: identification of PD 144795 as an antiinflammatory agent” (J Med Chem, 1995) are IC50, inhibition and inhibition in vivo values, retold here.

A short description of assay [1]: The compound was tested for cell adhesion by measuring the inhibitory concentration against Human umbilical vein endothelial cell (HUVEC) activation, using calcein-AM as radioligand. The class given is functional, cell-based.
Assay [2] in a line: The compound was tested for cell adhesion by measuring the inhibitory concentration against Human umbilical vein endothelial cell (HUVEC) activation using neutrophils labelled with calcein-AM at 100 uM. It is filed as functional.
The nature of assay [3]: Tested for cell adhesion by measuring the inhibitory concentration against Human umbilical vein endothelial cell (HUVEC) activation, using Na51CrO4 as radioligand at 100 uM. It is filed as functional. The method, boiled down:
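Confluent second-passage HUVEC monolayers were stimulated with TNF-α (200 U/mL) for 4 h with or without compound at 100 μM, then washed. Fresh human neutrophils labelled with Na⁵¹CrO₄ (5 × 10⁵) were added for 30 min at 37 °C. Non-adherent cells were aspirated and adherent cells lysed in NH₄OH; lysates were γ-counted. Results are % inhibition of TNF-stimulated adherence, triplicate. IC50 came from linear regression at 33.3–1.0 μM.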

Assay [4] is described as follows: Inhibitory activity against E-Selectin mediated cell adhesion in Human umbilical endothelial cell culture, by using HUVEC surface expression assay at 50 uM. It is filed as functional. The method, boiled down: (§1)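 Confluent HUVECs were given compound 30 min before TNF-α (140 U/mL final), then incubated 4 h at 37 °C. Cells were formalin-fixed and surface E-selectin detected by cell ELISA (mouse anti-E-selectin 0.5 μg/mL, peroxidase anti-mouse IgG), with absorbance at 414 nm. Unstimulated background was subtracted and results given as % inhibition versus vehicle. IC50 came from linear regression; average of two assays, each in triplicate.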

The nature of assay [5]: Inhibitory activity against intercellular adhesion molecule (ICAM)-1 mediated cell adhesion in Human umbilical endothelial cell culture, by using HUVEC surface expression assay at 50 uM. It is filed as functional. Put shortly:
(§2)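 HUVECs were pretreated with compound for 30 min, then stimulated with TNF-α (140 U/mL final) for 4 h at 37 °C. After formalin fixation, surface ICAM-1 was measured by cell ELISA (mouse anti-ICAM-1 0.5 μg/mL, peroxidase anti-mouse IgG), with absorbance at 414 nm. Unstimulated background was subtracted and results given as % inhibition versus vehicle. IC50 came from linear regression; average of two triplicate assays.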

Assay [6] can be described thus: The compound was tested for cell adhesion by measuring the inhibitory concentration against Human umbilical vein endothelial cell (HUVEC) activation, using Na51CrO4 as radioligand at 50 uM. The class given is functional.
Assay [7] has as its system Rattus norvegicus. The assay can be described thus: Inhibitory activity against Mycobacterium-induced foot-pad edema(MFE)at 50 mg/kg. The class given is functional.
Assay [8] in a line: Inhibitory activity against E-Selectin mediated cell adhesion in Human umbilical endothelial cell culture, by using HUVEC surface expression assay. It is filed as functional, cell-based. Put shortly: as §1
A short description of assay [9]: Inhibitory activity against intercellular adhesion molecule (ICAM)-1 mediated cell adhesion in Human umbilical endothelial cell culture, by using HUVEC surface expression assay. It is filed as functional, cell-based. Put shortly:
as §2

Assay [10] is described as follows: The compound was tested for cell adhesion by measuring the inhibitory concentration against Human umbilical vein endothelial cell (HUVEC) activation, using Na51CrO4 as radioligand. The class given is functional, cell-based.
In assay [11] the test system is Rattus norvegicus. The assay can be described thus: Inhibitory activity against Mycobacterium-induced foot-pad edema(MFE) at 50 mg/kg. The class given is functional.

For the molecule `CC(C)Sc1c(C(N)=O)sc2ccc(O)cc12`, the IC50 in assay [1] is 3.6 µM.

Take `COc1ccc2sc(C(=O)NC(C)C)c(OC(C)C)c2c1`: in assay [2], the inhibition at 100 µM is 26%.

For `COc1ccc2sc(C(N)=O)c(OC(C)(C)C)c2c1`, 100 µM produced 97% inhibition in [3].

Regarding `COc1ccc2c(c1)c(OC(C)C)c(C(N)=O)[s+]2[O-]` (stereo unspecified) [listing 1 of 2 here], the inhibition at 50 µM in [4] was found to be 25%; in [5], 24%; in [6], 20%. The inhibition in vivo at 50 mg/kg with Rattus norvegicus [7] came to 5%.

With `COc1ccc2c(c1)c(OC(C)C)c(C(N)=O)[s+]2[O-]` (stereo unspecified) [listing 2 of 2 here], the IC50 worked out at 9.6 µM in [8], 5.7 µM in [9] and 4 µM in assay [10]. For the same molecule, testing at 50 mg/kg in the assay on Rattus norvegicus [11] gave an inhibition in vivo of 83%.
